Calls of active or inactive are those of the source. The calls are words filed in the database; no cut-off is given here.
How the values were obtained:
Human betaherpesvirus 5 [1] = test: Antiviral activity against human cytomegalovirus AD169 in HEL cells assessed as reduction of plaque formation after 7 days; assay type: functional, organism-based; details: Human betaherpesvirus 5, AD169, HEL, 168 h
In short: (§1)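 Confluent HEL fibroblasts infected with HCMV (Davis or AD-169) at 100 PFU per well; after 2 h adsorption, residual virus removed and medium with serial compound concentrations added (duplicate wells). Incubated 7 days; EC50 taken as concentration reducing plaque formation by 50%.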

Human alphaherpesvirus 3 [2] = test: Antiviral activity against thymidine kinase deficient Varicella-Zoster virus 07/1 assessed as reduction of plaque formation; assay type: functional, organism-based; details: Human alphaherpesvirus 3, 07/1
In short: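 Plaque reduction assay in HEL cells against TK+ (OKA) and TK- (07/1) VZV strains; virus input 100 PFU; EC50 as concentration giving 50% plaque reduction.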

Human alphaherpesvirus 3 [3] = test: Antiviral activity against thymidine kinase expressing Varicella-Zoster virus OKA assessed as reduction of plaque formation; assay type: functional, organism-based; details: Human alphaherpesvirus 3, OKA
MIA PaCa-2 = test: Growth inhibition of MiaPaCa2 cells after 72 hrs by MTT assay; assay type: functional, cell-based; details: Homo sapiens, MIA PaCa-2, 72 h
In short: (§2)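 Tumor lines grown as monolayers in DMEM with 10% FBS, 2 mM L-glutamine and penicillin. Freshly diluted compounds added, solvent tested at matching concentrations; after 72 h growth measured by MTT. IC50 obtained by linear regression of concentrations bracketing 50% growth; mean of three separate experiments.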

Sindbis virus = test: Antiviral activity against sindbis virus in Vero cells assessed as reduction of virus plaque formation after 7 days; assay type: functional, organism-based; details: 168 h
Human betaherpesvirus 5 [4] = test: Antiviral activity against human cytomegalovirus Davis in HEL cells assessed as reduction of plaque formation after 7days; assay type: functional, organism-based; details: Human betaherpesvirus 5, Davis, 168 h; in short: as §1
[5] = test system: Mammalian orthoreovirus 1; test: Antiviral activity against reovirus1 virus in Vero cells assessed as reduction of virus plaque formation after 7 days; assay type: functional, organism-based; details: Mammalian orthoreovirus 1, Vero, 168 h
[6] = Growth inhibition of human Molt4/C8 cells after 72 hrs by MTT assay; assay type: functional, cell-based; details: MOLT-4, 72 h
Punta Toro virus = test: Antiviral activity against Punta Toro virus in Vero cells assessed as reduction of virus plaque formation after 7 days; assay type: functional, organism-based; details: 168 h
CCRF-CEM = test: Growth inhibition of human CEM cells after 72 hrs by MTT assay; assay type: functional, cell-based
MCF7 = test: Growth inhibition of MCF7 cells after 72 hrs by MTT assay; assay type: functional, cell-based; details: Homo sapiens, MCF7, 72 h; in short: as §2
WI-38 = test: Growth inhibition of human WI38 fibroblasts at 0.1 uM after 72 hrs by MTT assay; assay type: functional, cell-based
SW-620 = test: Growth inhibition of SW620 cells after 72 hrs by MTT assay; assay type: functional, cell-based; details: Homo sapiens, SW-620, 72 h; in short: as §2
[7] = Cytotoxicity against HEL cells assessed as cell growth after 7 days; assay type: cell-based; details: human
[8] = Cytotoxicity against HEL cells assessed as cell morphology after 7 days; assay type: cell-based; details: human
In short: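 Uninfected confluent HEL cultures exposed to compounds; MCC recorded as lowest concentration producing a microscopically detectable alteration of normal cell morphology at day 7.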

Coxsackievirus B4 = test: Antiviral activity against coxsackie B4 virus in HeLa cells assessed as reduction of virus plaque formation after 7 days; assay type: functional, organism-based; details: Enterovirus B, 168 h
HEp-2 = test: Growth inhibition of Hep2 cells after 72 hrs by MTT assay; assay type: functional, cell-based; details: Homo sapiens, HEp-2, 72 h; in short: as §2
Human respirovirus 3 = test: Antiviral activity against parainfluenza 3 virus in Vero cells assessed as reduction of virus plaque formation after 7 days; assay type: functional, organism-based; details: Human respirovirus 3, Vero, 168 h
HeLa = test: Growth inhibition of HeLa cells after 72 hrs by MTT assay; assay type: functional, cell-based; details: Homo sapiens; in short: as §2
L1210 = test: Growth inhibition of mouse L1210 cells after 72 hrs by MTT assay; assay type: functional, cell-based; details: L1210, 72 h

| Compound | EC50 (Human betaherpesvirus 5 [1]) [µM] | EC50 (Human alphaherpesvirus 3 [2]) [µM] | EC50 (Human alphaherpesvirus 3 [3]) [µM] | IC50 (MIA PaCa-2) [µM] | EC50 (Sindbis virus) [µM] | EC50 (Human betaherpesvirus 5 [4]) [µM] | EC50 [5] [µM] | EC50 (Punta Toro virus) [µM] | IC50 (CCRF-CEM) [µM] | IC50 (MCF7) [µM] | IC50 (SW-620) [µM] | EC50 (Coxsackievirus B4) [µM] | EC50 (Human respirovirus 3) [µM] | IC50 (HeLa) [µM] | IC50 (L1210) [µM] | IC50 [6] [µM] | Activity (WI-38) | CC50 at 168 h [7] [µM] | MCC at 168 h [8] [µM] | IC50 (HEp-2) [µM] |
| --- | --- | --- | --- | --- | --- | --- | --- | --- | --- | --- | --- | --- | --- | --- | --- | --- | --- | --- | --- | --- |
| CC(=O)OC(C)(CF)Cc1cc(O)nc(O)n1 (centres undefined) | > 100 | > 100 | > 100 | > 200 | > 200 | > 100 | > 200 | > 200 | > 200 | > 200 | > 200 | > 200 | > 200 | > 200 | > 200 | > 200 |  | > 100 | > 100 | > 200 |
| CC(O)(CF)Cc1cc(O)nc(O)n1 (centres undefined) | > 100 | > 100 | > 100 | > 200 | > 196 | > 100 | > 196 | > 196 | > 200 | > 200 | > 200 | > 200 | > 196 | > 200 | > 200 | > 200 |  | > 100 | > 100 | > 200 |
| COc1cc(CC(O)(c2ccc(F)cc2)c2ccc(F)cc2)nc(OC)n1 | > 100 | > 100 | > 100 | > 100 | > 40 | > 100 | > 40 | > 40 | > 500 | > 100 | > 100 | > 40 | > 40 | > 100 | ≥ 500 | > 500 |  | > 100 | > 100 | > 100 |

More lines, main results first:

| EC50 (Human betaherpesvirus 5 [1]) [µM] | EC50 (Human alphaherpesvirus 3 [2]) [µM] | EC50 (Human alphaherpesvirus 3 [3]) [µM] | IC50 (MIA PaCa-2) [µM] | EC50 (Sindbis virus) [µM] | EC50 (Human betaherpesvirus 5 [4]) [µM] | EC50 [5] [µM] | EC50 (Punta Toro virus) [µM] | IC50 (CCRF-CEM) [µM] | IC50 (MCF7) [µM] | IC50 (SW-620) [µM] | EC50 (Coxsackievirus B4) [µM] | EC50 (Human respirovirus 3) [µM] | IC50 (HeLa) [µM] | IC50 (L1210) [µM] | Compound | IC50 [6] [µM] | Activity (WI-38) | CC50 at 168 h [7] [µM] | MCC at 168 h [8] [µM] | IC50 (HEp-2) [µM] |
| --- | --- | --- | --- | --- | --- | --- | --- | --- | --- | --- | --- | --- | --- | --- | --- | --- | --- | --- | --- | --- |
| > 100 | > 100 | > 100 | 2 | > 8 | > 100 | > 8 | > 8 | 28 | 8 | 1 | > 40 | > 8 | 18 | 38 | COc1nc(CBr)c(Br)c(OC)n1 | 97 | inactive | 38.7 | > 100 | 7 |
| > 100 | > 100 | > 100 | > 200 | > 200 | > 100 | > 200 | > 200 | > 200 | > 200 | > 200 | > 200 | > 200 | > 200 | > 200 | COc1cc(CC(C)(O)CF)nc(OC)n1 (centres undefined) | > 200 |  | > 100 | > 100 | > 200 |
| > 100 | > 100 | > 100 | > 200 | > 200 | > 100 | > 200 | > 200 | > 200 | > 200 | > 200 | > 200 | > 200 | > 200 | > 200 | COc1cc(CC(C)(O)C(F)(F)F)nc(OC)n1 (centres undefined) | > 200 |  | > 100 | > 100 | > 200 |
| > 0.8 | > 20 | > 20 | 20 | > 40 | > 0.8 | > 40 | > 40 | 70 | > 17 | 20 | > 40 | > 40 | 17 | 82 | COc1nc(CC(C)(O)C(F)(F)F)c(-c2ccccc2)c(OC)n1 (centres undefined) | 118 |  | 35 | 4 | 19 |

Reference: ChEMBL document CHEMBL1145384, “Novel C-6 fluorinated acyclic side chain pyrimidine derivatives: synthesis, (1)H and (13)C NMR conformational studies, and antiviral and cytostatic evaluations” (J Med Chem, 2007)
